# Data as given in ChEMBL document CHEMBL4825756, “New Design Rules for Developing Potent Cell-Active Inhibitors of the Nucleosome Remodeling Factor (NURF) via BPTF Bromodomain Inhibition” (J Med Chem, 2021).
# Calls of active or inactive are those of the source. The rule behind the calls is not given here.
# What was measured:
# [1] = biological target: T1, Histone acetyltransferase KAT2B (Homo sapiens, UniProt Q92831); test: Binding affinity to PCAF (unknown origin) by BROMOscan method
# Target sequence in this assay (Q92831 whole entry): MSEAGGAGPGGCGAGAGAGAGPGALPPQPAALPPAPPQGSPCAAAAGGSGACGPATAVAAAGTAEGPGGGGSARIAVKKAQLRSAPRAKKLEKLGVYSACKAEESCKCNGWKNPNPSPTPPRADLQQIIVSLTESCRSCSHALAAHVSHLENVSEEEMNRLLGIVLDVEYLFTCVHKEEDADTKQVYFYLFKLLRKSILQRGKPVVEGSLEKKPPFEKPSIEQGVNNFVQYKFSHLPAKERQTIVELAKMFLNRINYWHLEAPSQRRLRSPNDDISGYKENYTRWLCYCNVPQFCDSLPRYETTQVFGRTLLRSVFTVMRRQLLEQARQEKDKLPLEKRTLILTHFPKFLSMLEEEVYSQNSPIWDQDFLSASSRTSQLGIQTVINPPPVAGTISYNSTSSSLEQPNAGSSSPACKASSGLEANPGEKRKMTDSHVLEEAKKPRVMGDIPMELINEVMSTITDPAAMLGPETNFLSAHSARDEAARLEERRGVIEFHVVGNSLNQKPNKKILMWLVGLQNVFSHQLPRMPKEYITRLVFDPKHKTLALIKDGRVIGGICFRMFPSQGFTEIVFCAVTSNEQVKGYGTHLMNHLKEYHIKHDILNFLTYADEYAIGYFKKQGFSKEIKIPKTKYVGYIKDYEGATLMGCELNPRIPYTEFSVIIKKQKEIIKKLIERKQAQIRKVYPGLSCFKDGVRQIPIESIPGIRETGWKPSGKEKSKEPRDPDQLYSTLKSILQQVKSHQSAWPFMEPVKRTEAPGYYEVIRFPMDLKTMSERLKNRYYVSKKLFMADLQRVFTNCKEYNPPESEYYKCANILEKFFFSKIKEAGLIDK
# [2] = biological target: T2, Bromodomain-containing protein 9 (Homo sapiens, UniProt Q9H8M2); test: Binding affinity to BRD9 (unknown origin) by BROMOscan method
# T2 sequence (Q9H8M2 whole entry): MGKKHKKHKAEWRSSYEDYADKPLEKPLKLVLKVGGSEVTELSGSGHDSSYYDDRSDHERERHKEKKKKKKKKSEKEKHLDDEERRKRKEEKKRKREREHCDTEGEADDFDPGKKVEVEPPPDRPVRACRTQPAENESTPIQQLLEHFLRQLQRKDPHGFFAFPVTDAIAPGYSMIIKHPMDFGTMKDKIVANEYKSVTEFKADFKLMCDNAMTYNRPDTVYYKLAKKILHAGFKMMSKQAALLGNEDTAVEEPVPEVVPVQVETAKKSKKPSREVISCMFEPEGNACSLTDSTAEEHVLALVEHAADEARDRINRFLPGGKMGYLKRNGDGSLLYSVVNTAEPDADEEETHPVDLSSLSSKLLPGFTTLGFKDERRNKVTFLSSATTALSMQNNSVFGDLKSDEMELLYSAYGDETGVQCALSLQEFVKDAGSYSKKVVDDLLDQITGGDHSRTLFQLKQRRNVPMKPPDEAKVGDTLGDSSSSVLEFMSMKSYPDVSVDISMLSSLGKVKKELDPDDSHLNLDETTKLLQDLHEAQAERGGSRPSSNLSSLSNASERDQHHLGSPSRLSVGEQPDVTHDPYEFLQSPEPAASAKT
# EpH4 [3] = test: Upregulation of sprr1a mRNA in mouse EpH4 cells at 5 uM after 24 hrs by qRT-PCR analysis; assay type: functional, cell-based
# Method in brief: (§1)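 Murine Eph4 mammary epithelial cells were treated at 5 μM for 24 h and harvested in trizol. Transcripts were quantified by SYBR Green qPCR. Group differences were tested by one-way ANOVA at p<0.05.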
# EpH4 [4] = test: Upregulation of Myc mRNA in mouse EpH4 cells at 5 uM after 24 hrs by qRT-PCR analysis; assay type: functional, cell-based; method in brief: as §1
# EpH4 [5] = test: Upregulation of sfn mRNA in mouse EpH4 cells at 5 uM after 24 hrs by qRT-PCR analysis; assay type: functional, cell-based; method in brief: as §1
# 4T1 [6] = test: Growth inhibition of mouse 4T1 cells assessed as reduction cell viability 5 to 15 uM in presence of doxorubicin incubated for 4 days by MTS assay relative to control; assay type: functional, cell-based; conditions: dose 5-15 µM, time 4.0 day
# Method in brief: (§2)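 Mouse 4T1 breast cancer cells in DMEM with 10% FBS, 2 mM glutamine and penicillin-streptomycin, 4000 cells/well, adhered overnight. Three inhibitor doses, chosen from toxicity curves, given for 4 days alone or with 50 nM doxorubicin, also in shRNA BPTF-knockdown cells. MTS absorbance read at 490 nm; fraction survival scaled to untreated cells (1.0) and blank (0.0); N=3, mean ± SEM.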
# 4T1 [7] = test: Growth inhibition of mouse 4T1 cells BPTF knock down assessed as reduction cell viability 15 uM in presence of doxorubicin incubated for 4 days by MTS assay relative to control; assay type: functional, cell-based; conditions: time 4.0 day
# Method in brief: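 4T1 cells with shRNA BPTF knockdown, grown in DMEM with 10% FBS, 2 mM glutamine and pen-strep, were seeded at 4000/well and allowed to adhere overnight. They were treated 4 days in complete medium with one of three inhibitor doses chosen from toxicity curves, combined with 50 nM doxorubicin. MTS absorbance was read at 490 nm. Fraction survival was set against untreated cells (1.0) and blank (0.0).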
# [8] = biological target: Nucleosome-remodeling factor subunit BPTF (Homo sapiens, UniProt Q12830); test: Binding affinity to 5FW-labeled BPTF (unknown origin) expressed in Escherichia coli BL21 (DE3) cells by PrOF NMR analysis
# [9] = biological target: T3, Bromodomain-containing protein 4 (Homo sapiens, UniProt O60885); test: Inhibition of HIS9-tagged BRD4 (unknown origin) expressed in Escherichia coli BL21 (DE3) cells incubated for 30 mins by AlphaScreen assay
# 4T1 [10] = test: Growth inhibition of mouse 4T1 cells assessed as reduction cell viability 2.5 to 8 uM in presence of doxorubicin incubated for 4 days by MTS assay relative to control; assay type: functional, cell-based; conditions: dose 2.5-8 µM, time 4.0 day; method in brief: as §2
# [11] = biological target: Chromatin remodeling regulator CECR2 (Homo sapiens) (UniProt Q9BXF3); test: Inhibition of CECR2 (unknown origin) at 140 nM by BROMOscan method relative to control
# Chain of Chromatin remodeling regulator CECR2 (Homo sapiens) (Q9BXF3 whole entry, looked up): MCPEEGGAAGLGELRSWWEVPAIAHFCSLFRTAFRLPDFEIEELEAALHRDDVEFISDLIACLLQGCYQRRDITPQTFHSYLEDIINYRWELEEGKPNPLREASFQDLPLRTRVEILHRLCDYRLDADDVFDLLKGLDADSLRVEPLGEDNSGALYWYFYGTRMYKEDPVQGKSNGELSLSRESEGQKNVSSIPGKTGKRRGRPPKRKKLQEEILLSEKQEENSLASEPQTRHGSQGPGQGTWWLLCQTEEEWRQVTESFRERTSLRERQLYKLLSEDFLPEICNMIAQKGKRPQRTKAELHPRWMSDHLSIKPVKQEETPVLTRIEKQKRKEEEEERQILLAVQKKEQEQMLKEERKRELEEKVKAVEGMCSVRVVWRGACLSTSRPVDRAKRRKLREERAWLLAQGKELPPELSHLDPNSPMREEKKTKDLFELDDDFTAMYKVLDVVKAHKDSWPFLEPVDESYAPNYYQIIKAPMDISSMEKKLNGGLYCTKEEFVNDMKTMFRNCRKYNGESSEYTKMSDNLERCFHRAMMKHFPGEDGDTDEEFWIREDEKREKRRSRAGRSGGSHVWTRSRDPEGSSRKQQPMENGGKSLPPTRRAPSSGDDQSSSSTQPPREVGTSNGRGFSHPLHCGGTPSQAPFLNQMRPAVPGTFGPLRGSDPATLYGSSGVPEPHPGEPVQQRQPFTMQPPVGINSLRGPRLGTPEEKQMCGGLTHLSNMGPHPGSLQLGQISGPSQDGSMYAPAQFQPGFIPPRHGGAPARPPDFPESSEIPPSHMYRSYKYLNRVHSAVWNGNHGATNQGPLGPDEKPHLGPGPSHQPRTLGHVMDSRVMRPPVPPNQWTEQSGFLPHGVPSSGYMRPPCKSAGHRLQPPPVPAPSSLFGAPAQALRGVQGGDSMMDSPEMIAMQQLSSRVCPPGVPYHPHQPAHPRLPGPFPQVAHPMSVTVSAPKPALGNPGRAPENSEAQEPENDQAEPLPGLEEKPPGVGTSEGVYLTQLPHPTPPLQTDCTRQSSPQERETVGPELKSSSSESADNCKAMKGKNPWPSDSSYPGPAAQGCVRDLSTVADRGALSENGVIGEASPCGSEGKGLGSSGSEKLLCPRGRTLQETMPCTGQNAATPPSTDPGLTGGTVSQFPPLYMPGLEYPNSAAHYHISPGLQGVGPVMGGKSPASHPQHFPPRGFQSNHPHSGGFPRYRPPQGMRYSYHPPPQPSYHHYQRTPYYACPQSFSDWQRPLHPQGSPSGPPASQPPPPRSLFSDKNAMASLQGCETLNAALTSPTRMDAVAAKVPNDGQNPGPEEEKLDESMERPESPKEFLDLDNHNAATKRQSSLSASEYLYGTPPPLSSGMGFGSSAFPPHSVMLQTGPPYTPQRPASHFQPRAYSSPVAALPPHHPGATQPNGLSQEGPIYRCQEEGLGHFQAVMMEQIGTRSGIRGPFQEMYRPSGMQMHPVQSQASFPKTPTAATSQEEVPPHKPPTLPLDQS
# [12] = biological target: T1, Histone acetyltransferase KAT2B; test: Binding affinity to 5FW-labeled PCAF (unknown origin) expressed in Escherichia coli BL21 (DE3) cells at 7.4 to 200 uM by PrOF NMR analysis; conditions: dose 7.4-200 µM
# Method in brief: (§3)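 Protein-observed 19F NMR with 5-fluorotryptophan-labelled protein. Each ligand is titrated and the change in chemical shift relative to a control sample is plotted against ligand concentration to give a binding isotherm. Kd is taken from a fit to the quadratic binding equation, which uses total ligand and total protein concentrations.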
# Target sequence in this assay (Q92831 whole entry, looked up): as the sequence (Q92831 whole entry) above
# [13] = biological target: Histone acetyltransferase KAT2A (Homo sapiens) (UniProt Q92830); test: Inhibition of GCN5L2 (unknown origin) at 140 nM by BROMOscan method relative to control
# Chain of Histone acetyltransferase KAT2A (Homo sapiens) (Q92830 2-837 limits assumed): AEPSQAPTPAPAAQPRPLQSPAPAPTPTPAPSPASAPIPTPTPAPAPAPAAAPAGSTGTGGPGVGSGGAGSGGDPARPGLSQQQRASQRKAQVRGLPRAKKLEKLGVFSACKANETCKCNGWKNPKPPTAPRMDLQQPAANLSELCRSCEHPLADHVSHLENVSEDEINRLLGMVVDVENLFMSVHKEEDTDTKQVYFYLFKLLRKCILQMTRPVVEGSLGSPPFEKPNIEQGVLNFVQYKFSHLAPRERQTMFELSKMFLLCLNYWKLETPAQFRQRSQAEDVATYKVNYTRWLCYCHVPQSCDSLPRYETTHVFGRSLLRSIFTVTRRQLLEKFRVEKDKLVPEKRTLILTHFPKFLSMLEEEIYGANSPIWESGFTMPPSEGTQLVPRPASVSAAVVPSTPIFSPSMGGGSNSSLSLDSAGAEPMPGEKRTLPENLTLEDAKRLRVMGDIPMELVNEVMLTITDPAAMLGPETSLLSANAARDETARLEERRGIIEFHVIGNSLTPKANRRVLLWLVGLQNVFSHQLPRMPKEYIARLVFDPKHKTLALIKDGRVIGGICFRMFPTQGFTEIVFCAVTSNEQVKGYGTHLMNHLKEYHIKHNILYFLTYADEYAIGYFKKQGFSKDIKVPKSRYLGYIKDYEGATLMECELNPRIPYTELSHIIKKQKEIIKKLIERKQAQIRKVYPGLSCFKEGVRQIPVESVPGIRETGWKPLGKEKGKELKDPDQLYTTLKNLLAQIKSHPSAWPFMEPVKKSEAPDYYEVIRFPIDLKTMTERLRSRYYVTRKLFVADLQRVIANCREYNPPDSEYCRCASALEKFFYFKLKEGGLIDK
# [14] = biological target: Chromatin remodeling regulator CECR2 (Homo sapiens) (UniProt Q9BXF3); test: Binding affinity to 5FW-labeled CECR2 (unknown origin) expressed in Escherichia coli BL21 (DE3) cells at 7.4 to 200 uM by PrOF NMR analysis; conditions: dose 7.4-200 µM; method in brief: as §3
# [15] = biological target: T3, Bromodomain-containing protein 4; test: Binding affinity to BRD4 BD1 (unknown origin) by BROMOscan method
smiles,measurement,setting,value
CN(C)CCCc1ccc(Nc2cnn(C)c(=O)c2Cl)cc1,Kd,[1],370 nM
same,Kd,[2],230 nM
CN(C)CCc1ccc(Nc2cnn(C)c(=O)c2Cl)cc1,Activity,EpH4 [3],inactive
same,Activity,EpH4 [4],inactive
same,Activity,EpH4 [5],Active
same,growth inhibition (GI),4T1 [6],Active
COC(=O)c1cccc(NC(=O)N[C@H]2CCN(c3ccnc(Nc4ccc(F)cc4)n3)C2)c1,Activity,EpH4 [3],inactive
same,Activity,EpH4 [4],inactive
same,Activity,EpH4 [5],inactive
same,growth inhibition (GI),4T1 [7],Active
Cn1ncc(Nc2ccc(CCN)cc2)c(Br)c1=O,Kd,[1],14 nM
same,Kd,[2],0.24 nM
CN(C)CCCOc1ccc(-c2cc(NCCCn3cccn3)nc(S(C)(=O)=O)n2)cc1,Kd,[8],120000 nM
CC(C)n1ncc(Nc2ccc(CN)cc2)c(Cl)c1=O,IC50,[9],Not Active
Cn1ncc(Nc2ccc(CCN)cc2)c(Cl)c1=O,growth inhibition (GI),4T1 [10],Active
same,inhibition,[11],Active
same,IC50,[9]; read-out: IC50,31000 nM
same,Activity,[12],Active
same,inhibition,[13],Active
same,Activity,[14],Active
same,Kd,[15],2200 nM
